MsrA act – bovine methionine sulfoxide reductase A activation | hit rate 0.3% among 360,000 | purified bovine MsrA, absorbance read-out | activation, % at 10.6 µM; in the data active means activation above about 7.5%
AHR act – human AHR activation; AHR-responsive luciferase reporter cells, luminescence; activation, % at 5 µM; hit rate 2.5% among 320,000; in the data active means activation above about 47%
Target sequence (P35869 whole entry, looked up): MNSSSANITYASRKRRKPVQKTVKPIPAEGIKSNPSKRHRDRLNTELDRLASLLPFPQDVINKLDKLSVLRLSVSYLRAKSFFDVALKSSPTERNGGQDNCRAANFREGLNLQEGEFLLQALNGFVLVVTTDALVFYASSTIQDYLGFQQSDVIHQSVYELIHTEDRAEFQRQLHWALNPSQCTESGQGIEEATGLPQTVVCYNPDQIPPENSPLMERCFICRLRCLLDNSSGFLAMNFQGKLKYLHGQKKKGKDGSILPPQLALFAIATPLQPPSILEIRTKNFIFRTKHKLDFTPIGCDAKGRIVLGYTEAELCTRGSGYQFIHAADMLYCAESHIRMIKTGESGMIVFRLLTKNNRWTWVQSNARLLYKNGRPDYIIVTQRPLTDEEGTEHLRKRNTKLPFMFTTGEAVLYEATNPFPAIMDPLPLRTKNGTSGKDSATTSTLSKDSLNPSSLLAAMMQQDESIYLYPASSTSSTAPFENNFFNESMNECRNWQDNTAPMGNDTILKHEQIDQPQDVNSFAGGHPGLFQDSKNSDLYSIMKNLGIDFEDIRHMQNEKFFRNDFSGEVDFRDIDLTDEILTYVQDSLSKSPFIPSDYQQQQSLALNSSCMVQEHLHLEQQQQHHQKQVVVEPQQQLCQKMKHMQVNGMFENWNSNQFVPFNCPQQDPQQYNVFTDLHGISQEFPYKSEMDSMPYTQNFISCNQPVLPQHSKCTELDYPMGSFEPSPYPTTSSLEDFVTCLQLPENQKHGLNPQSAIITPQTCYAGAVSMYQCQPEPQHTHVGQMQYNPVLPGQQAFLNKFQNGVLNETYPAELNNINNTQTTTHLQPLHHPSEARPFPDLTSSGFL
MsrA inhibitor – inhibits bovine methionine sulfoxide reductase A | purified bovine MsrA, absorbance read-out | inhibition, % at 15.5 µM | hit rate 0.75% among 360,000 | AID 651718; in the data active means inhibition above about 4.5%
Tb MetRS inh – Trypanosoma brucei MetRS inhibition; purified T. brucei MetRS, ATP depletion, Kinase-Glo luminescence; hit rate 0.4% among 360,000; inhibition, % at 11.9 µM;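 active means inhibition above a per-plate cutoff of the control wells' mean inhibition plus 3 SD, cut at about 5.5% in these data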
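Material: T. brucei methionyl-tRNA synthetase, purified; reagent: substrates ATP, L-methionine and bulk Escherichia coli tRNA; dosing: 11.9 µM single point; timing: 15 min plus 2 h at 25 °C; detection: luminescence of leftover ATP; evaluation: % inhibition; control set: DMSO-only wells as low control; replicates: singlicate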
HTR2A ag – activates the mouse 5-HT2A serotonin receptor; P35363; CHO-K1 mHTR2A beta-arrestin complementation, luminescence; percent of 30 µM serotonin response; activation, % at 7.6 µM; hit rate 0.66% among 360,000;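 active means activation above a run cutoff, the mean activation of all tested compounds plus 3 SD, cut at about 14% in these data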
AI-2 QS modul – modulates the Vibrio harveyi AI-2 quorum sensing system | AID 2094 | activity change, % at 7.5 µM | Vibrio harveyi JMH597 AI-2 luminescence/OD600 ratio, 9 h; hits give low values; strain lacks LuxN and CqsS sensors; 0 = neutral-control median | hit rate 0.4% among 300,000; in the data active means activity change below about -75%, passing the limit was not always enough;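 further: luminescence divided by OD600 gain over 9 h not by final OD600 alone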
MOR ag counter – counter-screen for mouse HTR2A agonists: human mu opioid receptor agonists. activation, % at 9.3 µM. shares compounds with HTR2A ag. U2OS OPRM1 beta-arrestin PathHunter, luminescence; DMSO 0%, DAMGO 9.3 µM 100%. hit rate 5.3% among 2,300;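 active means mean activation above the mean of DMSO-only wells plus 3 SD, cut at about 0.5% in these data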
HTR2A ag conf – mouse HTR2A agonism confirmed | shares compounds with HTR2A ag | CHO-K1 PathHunter beta-arrestin recruitment, luminescence; DMSO 0%, 30 µM serotonin 100% | activation, % at 7.6 µM | hit rate 19% among 2,300 | AID 624381;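 active means mean activation across triplicates above the hit threshold derived in the original primary screen, cut at about 15% in these data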
Numbers stand for hits; - = inactive; . = no result shown. This is a sample that favours compounds with a hit; in the whole collection about 4.4% have one here.

SMILES	MsrA act	AHR act	MsrA inhibitor	Tb MetRS inh	HTR2A ag	AI-2 QS modul	MOR ag counter	HTR2A ag conf
S=c1[nH]c(-c2ccccc2)cn1-c1ccccc1	-	-	-	-	-	-	.	.
COc1ccccc1NC(=S)N(CCc1c(C)[nH]c2ccccc12)Cc1cccs1	-	-	-	-	15.6	-	-	-
CCOC(=O)c1[nH]c2ccccc2c1NC(=O)Nc1ccc(OC)cc1	-	-	-	-	25	-	-	-
CN(N=Cc1ccc2c(c1)OCO2)C(=O)c1ccccc1N	.	.	-	.	.	.	.	.
COc1ccc(N=Cc2nc(-c3ccccc3)oc2OC(C)=O)cc1	-	-	-	-	-	-	.	.
COC(=O)CCN1CCSCCS1(=O)=O	.	.	-	.	.	.	.	.
CCN(c1ccccc1)S(=O)(=O)c1ccc(C(=O)N(CCN(C)C)c2nc3c(F)cc(F)cc3s2)cc1	.	-	.	.	.	-	.	.
CCCCCCCCN1C(=O)[C@@H](CC(=O)NCCc2ccccc2OC)C[C@@]2(C(=O)OC)C1=C[C@H](C(C)(C)C)O[C@@H]2C	.	.	-	.	.	.	.	.
Cc1csc(NC(=O)C2CCCN(S(=O)(=O)c3ccc4c(c3)oc(=O)n4C)C2)n1 (centres undefined)	-	-	-	-	21.3	-	-	-
Cc1ccc(C(=O)N2CCCC(C(=O)Nc3cccc(-c4ccc(F)cc4)c3)C2)cn1 (centres undefined)	-	-	-	-	-	-	.	.
COc1ccccc1-c1c(C(F)(F)F)oc2cc(OS(C)(=O)=O)ccc2c1=O	-	-	-	-	26	-	-	-
COc1cccc(CN2CCN(c3ncccn3)CC2)c1OC	-	-	-	-	25.2	-	-	81.4
Cc1ccc(S(=O)(=O)NC(CC(=O)N2CCOCC2)c2ccco2)cc1 (centres undefined)	-	-	-	-	43	-	-	-
Cc1c(NC(=O)CN2C(=O)c3ccc([N+](=O)[O-])cc3C2=O)c(=O)n(-c2ccccc2)n1C	-	-	-	-	17	-	-	-
CCCCN1C(=O)C(CC(=O)NCc2cccc3ccccc23)CC(C(=O)N2CCOCC2)=C1C (centres undefined)	-	.	-	-	15	.	-	-
COc1ccc(Cl)cc1N1C(=O)CN(Cc2cc(OC)c(OC)c(OC)c2)C1=S	-	-	-	-	-	-	.	.
COc1ccc(CCNC(=O)CCS(=O)(=O)c2ccc3c(c2)NC(=O)CO3)cc1OC	-	-	-	-	-	-	.	.
C=CCN=C1NC(CCc2ccccc2)C(C(=O)OC)=C(C)N1Cc1ccccc1C(F)(F)F (centres undefined)	.	.	-	.	.	.	.	.
COc1ccc(/C(C)=N\Nc2nc(-c3ccc(Cl)cc3)cc(C(F)(F)F)n2)cc1OC	-	-	-	-	-	-	.	.
CC(C)n1nnnc1SCC(=O)N(C)C1CCS(=O)(=O)C1 (centres undefined)	-	-	-	-	-	.	.	.
FC(F)(F)c1ccccc1NC(=S)NC1CCN(Cc2ccccc2)CC1	-	-	-	-	17	-	-	-
CCCCOCCCNC(=O)C[C@H]1C[C@@]2(C(=O)OC)C(=C[C@H](C3CCCC3)O[C@@H]2C)N(Cc2ccccc2)C1=O	.	.	-	.	.	.	.	.
O=C(Nc1n[nH]c(=S)s1)c1ccc2ccccc2c1	-	-	-	-	18	-	-	-
CC(=O)c1ccc(OCC(O)CN2CCN(c3ccccn3)CC2)cc1 (centres undefined)	-	-	-	-	37.2	-	-	92.5
Fc1cccc(F)c1/C=N/Nc1ccccn1	-	-	-	-	14	-	-	-
SMILES	MsrA act	AHR act	MsrA inhibitor	Tb MetRS inh	HTR2A ag	AI-2 QS modul	MOR ag counter	HTR2A ag conf
CC(=O)OC1C=CCC2C(=O)c3cccc(O)c3C(O)C12 (centres undefined)	-	.	-	-	16.7	.	-	-
CCn1cc(CN2CCC(C(=O)Nc3ccc(Oc4ccccc4F)cc3)CC2)cn1	-	.	-	-	14.6	.	-	-
CC(C)c1cc(C(=O)N2CCCC(Nc3ccc(F)cc3)C2)nc(N)n1 (centres undefined)	-	-	-	-	16	-	-	-
CC(Sc1ccc(Cl)cc1)C(=O)NCc1ccc2c(c1)OCO2 (centres undefined)	-	-	-	-	22	-	-	-
N#Cc1ccc(S(=O)(=O)NC(=O)[C@H]2O[C@@H](n3ccc(=O)[nH]c3=O)[C@H](O)[C@@H]2O)cc1	.	.	-	.	.	.	.	.
COC(=O)c1cc(NC(=O)c2c(F)c(F)c(F)c(F)c2F)cc(C(=O)OC)c1	-	-	-	-	18	-	-	-
CCn1c(=S)[nH]c2c(=O)n(C)c(=O)n(C)c21	-	.	-	-	17.2	.	-	-
O=C1ON=C(c2ccccc2[N+](=O)[O-])/C1=C/c1cccc([N+](=O)[O-])c1O	-	-	-	-	-	.	.	.
Fc1ccc(-c2nn3c(C4COc5ccccc5O4)nnc3s2)cc1 (centres undefined)	-	-	-	-	-	-	.	.
COc1ccc(N2CCN(c3cc(=O)n(Cc4ccc(F)cc4)c(=O)[nH]3)CC2)cc1	-	-	-	-	16	.	-	-
Cc1cc(N/N=C/c2ccc(O)c(C)c2O)nc(-c2ccccc2O)n1	-	-	-	-	20.1	-	-	64.6
COC(=O)C(CCSC)NC(=O)Cn1ncc2c(=O)oc3ccccc3c21 (centres undefined)	-	-	-	-	23	-	-	-
CCS(=O)(=O)c1nc(S(=O)(=O)c2ccc(C)cc2)c(N2CCCCCC2)s1	-	.	-	-	15	.	-	-
O=C(COc1cc(Cl)c(Cl)cc1Cl)Nc1cccc(O)c1	-	-	-	-	21.8	-	-	-
NS(=O)(=O)c1cccc(Nc2nc3ccccc3nc2NS(=O)(=O)c2ccc(Cl)cc2)c1	-	-	-	-	-	.	.	.
COc1cc(C)nc(Oc2ccc(=O)n(C)n2)n1	-	.	-	-	15	-	-	-
O=C(NCc1ccc(Cl)cc1)C(=O)c1cn(CC(=O)N2CCOCC2)c2ccccc12	-	-	-	-	-	-	.	.
COc1ccccc1CNC(=O)c1cc(C)nc2ccccc12	-	-	-	-	-	-	.	.
CCC(=O)N1CCCC(C)(C(=O)Nc2ccc(C)c(C)c2)C1 (centres undefined)	-	.	-	-	17	.	-	-
CC(=O)/C(C(=N)N1CCN(c2cccc(Cl)c2)CC1)=C(\C)O	-	-	-	-	18	-	-	-
O=[N+]([O-])c1ccc(C[n+]2ccc(Cc3ccccc3)cc2)cc1	-	-	-	-	-	-	.	.
